SIRT5 inh = inhibitors of human sirtuin-5 desuccinylase; inhibition, % at 15 µM; hit rate 1.1% among 330,000; Purified SirT5, succinyl-peptide AMC, trypsin-coupled fluorescence; AID 652115; in the data active = inhibition above about 15%
MLL AF4-AF9 inh = MLL-AF4/AF9 protein interaction inhibition; P42568; AlphaScreen, biotin-AF4 peptide binding to FLAG-AF9; inhibition, % at 10 µM; hit rate 0.47% among 350,000;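 active = every replicate reaching a set inhibition limit, whatever the replicate mean, cut at about 25% in these data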;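 also: 0% = plate neutral control median and 100% = total signal loss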
ERAP1 HTS inh = ERAP1 (human) enzyme inhibition | Q9NZ08 | recombinant ERAP1, Leu-AMC fluorescence, 60 min | inhibition, % at 10.7 µM | hit rate 0.15% among 340,000;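 active = mean replicate inhibition of at least 30%, or all replicates individually reaching that 30% level; inactive = mean below 30% and not every replicate reaching it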;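 also: 0% = neutral control wells and 100% = L-leucinethiol positive control wells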
Ecoli rRNA inh = selective bacterial rRNA inhibition in E. coli; E. coli WT GFP vs humanized-ribosome RFP mutants, fluorescence, 24 h; active compounds read low; DMSO median 0, no signal -100; GFP signal change (wild-type ribosome), % (test concentration not listed); hit rate 1.6% among 350,000; AID 720706;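 active = significant combined selectivity score with lowered wild-type GFP, culture density cut under 30%, mutant RFP and density less affected; inactive = any of these conditions unmet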
E-selectin induc = induces E-selectin expression in human endothelial cells; hit rate 0.37% among 260,000; HUVEC E-selectin immunofluorescence imaging; normalized: neutral wells 0, TNF-alpha wells 100; P16581; activation, % at 7.58 µM; AID 686992;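 active = mean E-selectin-positive cell signal at least 10% of the positive control, reached in at least 60% of replicates, without over 20% cell loss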
Target sequence (P16581 whole entry, looked up): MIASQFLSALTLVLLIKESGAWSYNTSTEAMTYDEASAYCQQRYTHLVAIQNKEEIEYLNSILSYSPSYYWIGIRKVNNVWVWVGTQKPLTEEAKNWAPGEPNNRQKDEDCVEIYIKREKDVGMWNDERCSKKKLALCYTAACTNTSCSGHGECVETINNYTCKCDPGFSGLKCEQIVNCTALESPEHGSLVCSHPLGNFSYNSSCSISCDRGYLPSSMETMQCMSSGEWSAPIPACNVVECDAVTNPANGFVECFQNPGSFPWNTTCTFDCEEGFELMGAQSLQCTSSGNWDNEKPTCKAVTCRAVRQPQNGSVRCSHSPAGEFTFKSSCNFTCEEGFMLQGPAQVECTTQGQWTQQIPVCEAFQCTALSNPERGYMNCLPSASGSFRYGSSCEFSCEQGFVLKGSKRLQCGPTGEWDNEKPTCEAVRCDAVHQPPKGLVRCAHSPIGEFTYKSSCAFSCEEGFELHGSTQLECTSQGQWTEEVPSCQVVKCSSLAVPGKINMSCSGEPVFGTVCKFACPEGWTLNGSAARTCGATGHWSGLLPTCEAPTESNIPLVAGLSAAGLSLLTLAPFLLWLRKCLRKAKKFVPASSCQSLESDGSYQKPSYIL
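material = human umbilical vein endothelial cells (HUVEC), E-selectin induction | quantity = 3,000 cells/well | medium = EGM-2 growth medium on 0.1% gelatin-coated wells | technique = immunofluorescence imaging | read-out basis = % PE-positive cells | control set = TNF-alpha positive control, DMSO neutral control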
S100A4 inh HTS = S100A4-myosin IIA interaction inhibition; hit rate 0.14% among 360,000; AID 652163; P26447; S100A4/TAMRA-MyoIIA peptide fluorescence polarization; inhibition, % at 10.7 µM;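 active = mean inhibition of at least 70% across replicates, with every replicate also reaching that level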
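System – human S100A4 monomer protein, biochemical binding assay · Buffer or medium – Calcium-containing HEPES buffer, pH 7.2 · Timing – 5 min between mix addition and reading · Also added – TAMRA-labelled myosin IIA heavy-chain peptide probe, 5 nM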
An asterisk follows results filed as active; / = no result shown; ! = not active in a repeat. Hits are enriched below; roughly 3.4% of the tested compounds scored in any of these assays.

SMILES	SIRT5 inh	MLL AF4-AF9 inh	ERAP1 HTS inh	Ecoli rRNA inh	E-selectin induc	S100A4 inh HTS
C[C@H](CO)N1C[C@H](C)[C@@H](CN(C)S(C)(=O)=O)Oc2ccc(NS(=O)(=O)c3ccccc3)cc2CC1=O	-7	4	-1	6	1	-7
COc1c(O)cc2c(c1O)[C@@H]1OC(CO)C(O)C(O)[C@H]1OC2=O (some centres undefined)	4	-2	1	/	0	2
COc1ccc(CN(C)C[C@H]2OCCCC[C@@H](C)Oc3ccc(NC(=O)Nc4ccc5c(c4)OCO5)cc3C(=O)N([C@H](C)CO)C[C@H]2C)cc1	5	23	-3	/	0	120*
C[C@@H]1CN([C@H](C)CO)C(=O)c2cc(NS(=O)(=O)c3ccc(Cl)cc3)ccc2O[C@@H]1CN(C)Cc1ccc(-c2ccccc2)cc1	30*	1	1	0	0	-9
CCc1ccc(NS(=O)(=O)c2ccc(C)c(C(=O)N3CCOCC3)c2)cc1	-1	-1	83*	21	/	11
COc1ccc2c3c([nH]c2c1)[C@H](CO)N(S(C)(=O)=O)CC31CN(CC2CCOCC2)C1	3	-5	0	6	0	102*
Cc1ccc(C)c(N(C(=O)c2csnn2)C(C(=O)NC2CCCCC2)c2ccccn2)c1 (centres undefined)	1	37*	2	3	0	-5
Nc1nccc(N2CCCCC2)n1	-7	0	-3	0	2	-3
COc1ccc(OC)c(/C=N/NC(=O)c2[nH]ncc2Br)c1	-6	-3	-2	11	/	-4
O=C(C1CCCC1)N1C[C@H]2[C@@H](c3ccccc31)[C@@H](CO)N2C(=O)Nc1cccc(F)c1	1	-2	1	-3	0	2
Cc1cccc(S(=O)(=O)N2CCCCN3[C@H](C2)[C@H](c2ccc(C#CC(C)C)cc2)[C@@H]3CO)c1	3	-16	7	5	-1	9
COc1ccc2c3c([nH]c2c1)[C@H](CO)N(C)CC31CN(C(=O)c2cccnc2)C1	/	-1	0	3	0	-41
O=C1C=C(N2CCOCC2)c2cccc3cccc1c23	/	8	13	-16	0	83*
C/C(=N\NC(=O)c1cc(C(C)C)[nH]n1)c1ccco1	0	-2	-1	0	27*	-1
COc1ccc(S(=O)(=O)Nc2ccc3c(c2)C(=O)N([C@H](C)CO)C[C@@H](C)[C@H](CN(C)Cc2ccc(Oc4ccccc4)cc2)O3)cc1	22*	2	-1	-1	0	24
O=C(O)COc1ccccc1/C=C1\SC(=S)N(NC(=O)c2ccccc2O)C1=O	21*	-2	8	-10	1	-69
C[C@@H]1CN([C@H](C)CO)S(=O)(=O)c2ccc(C#CCN(C)C)cc2O[C@@H]1CN(C)CC1CC1	5	7	1	3	0	96*
COc1cc2nc(Nc3ccc(C)c(C)c3)nc(N)c2cc1OC	5	26*	-1	-38*	0	-3
C/C=C/c1ccc2c(c1)O[C@H](CN(C)C(=O)CC)[C@@H](C)CN([C@H](C)CO)S2(=O)=O	6	-1	-1	-4	74*	-11
C[C@@H]1CN([C@H](C)CO)S(=O)(=O)c2ccc(C#CC3CCCC3)cc2O[C@H]1CN(C)C	101*	4	-9	1	/	1
C[C@@H]1CN([C@H](C)CO)C(=O)Cc2cc(NS(=O)(=O)c3ccc(Cl)cc3)ccc2O[C@H]1CN(C)C(=O)NC1CCCCC1	-1	-3	-2	1	3	-4
CC[C@]1(C(=O)OC)[C@H]2C(=O)N(Cc3ccccc3)C(=O)[C@H]2[C@H]2CN=C(SCc3ccc(C(=O)OC)cc3)N21	-5	2	0	-26*	/	57
O=C(Nc1ccc2c(c1)[C@H]1C[C@@H](CC(=O)N3CCOCC3)O[C@@H](CO)[C@H]1O2)c1cccnc1	-4	-2	-1	2	0	-11
CCOC(=O)c1c(C)[nH]c(C)c1S(=O)(=O)NCC1CCN(Cc2cccc(Cl)c2)CC1	16*	9	0	1	0	5
C[C@H](CO)N1C[C@H](C)[C@@H](CN(C)Cc2ccc(-c3ccccc3)cc2)Oc2ncc(C#C[C@@H](C)O)cc2C1=O	17*!	4	0	0	1	-3
SMILES	SIRT5 inh	MLL AF4-AF9 inh	ERAP1 HTS inh	Ecoli rRNA inh	E-selectin induc	S100A4 inh HTS
Cc1ccc(S(=O)(=O)Nc2ccc3c(c2)C(=O)N([C@@H](C)CO)C[C@H](C)[C@H](CN(C)C(=O)Cc2ccccc2)OCCCC[C@H](C)O3)cc1	7	0	-1	-3	/	-57
Cc1ccc(Nc2nc(N)c([N+](=O)[O-])c(NCc3ccco3)n2)cc1	/	/	/	/	0	/
C[C@@H]1CN([C@@H](C)CO)S(=O)(=O)c2ccc(-c3ccncc3)cc2O[C@H]1CN(C)C	10	-1	1	2	1	3
CCCN1[C@H](C(=O)N[C@@H](C)c2ccccc2)[C@@H](CO)[C@@H]2Cn3c(ccc(-c4cccc(F)c4)c3=O)[C@@H]21	-2	7	0	-13	0	1
CN(C(=O)COC(=O)c1n[nH]c(=O)c2ccccc12)c1ccccc1	-4	-3	1	6	38*	-1
COc1ccc(CNc2cccc3[nH]c(C(F)(F)F)nc23)cc1	-6	2	-3	4	0	-8
COc1ccc2cc(C(=O)C3CCCN(Cc4ccccn4)C3)ccc2c1 (centres undefined)	-20	7	-1	-35	-2	-24
O=C(O)c1ccccc1-c1ccc(/C=C2\SC(=O)N(c3ccccc3)C2=O)o1	6	-1	-1	3	0	-4
CCCC#Cc1ccc([C@@H]2[C@H](CO)N3C(=O)CN(C(=O)Nc4ccccc4)C[C@@H]23)cc1	/	/	/	3	/	/
COc1ccccc1/C=C(/C(=O)OCC(=O)Nc1ccccc1C)c1ccccc1	1	3	18	-22*	/	-2
COCC1OC(OC(C)C(O)c2cnc3nc(N)[nH]c(=O)c3n2)C(O)C(OC)C1O (centres undefined)	/	9	33*	/	/	-8
COc1ccc(S(=O)(=O)N2CCCCN3[C@H](C2)[C@H](c2ccc(C4=CCCCC4)cc2)[C@@H]3CO)cc1	-2	-5	4	/	/	-3
CC(C)CC#Cc1ccc2c(c1)O[C@H](CN(C)S(=O)(=O)c1cccc(F)c1)[C@H](C)CN([C@@H](C)CO)S2(=O)=O	17*	-2	-2	1	0	-36
CCOC(=O)c1sc2nc(-c3cccnc3)ccc2c1N	-2	-7	1	-1	1	-1
CCOC(=O)C1CCN(C(=O)CSc2cc(=O)n(CC)c3ccccc23)CC1	-3	/	-6	-3	/	9
C[C@H](CO)N1C[C@H](C)[C@H](CN(C)Cc2ccncc2)Oc2ccc(NC(=O)CCN3CCOCC3)cc2C1=O	25*	-3	-4	1	-7	-7
COc1ccccc1-c1ccc2c(c1)O[C@H](CN(C)C(C)=O)[C@@H](C)CN([C@@H](C)CO)S2(=O)=O	-4	-6	2	2	0	123*
C[C@H](CO)N1C[C@H](C)[C@@H](CN(C)CC2CCCC2)Oc2ncc(C#CCc3ccccc3)cc2C1=O	-1	14	-1	/	0	-27
